Data as given in ChEMBL document CHEMBL1240484, “New 4H-chromen-4-one and 2H-chromene derivatives as anti-picornavirus capsid-binders” (Bioorg Med Chem, 2010).
The source made the active and inactive calls. No cut-off for these calls is given here.

What was measured:
[1] = Cytotoxicity against human HeLa cells assessed as maximum non-cytotoxic concentration after 3 days by XTT assay; assay type: cell-based
In short: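 HeLa cells seeded at 2 × 10³ per well with twofold compound dilutions from the maximum soluble concentration, quadruplicate wells, 37 °C in 5% CO2 for 3 days until controls were confluent. XTT added (final 0.15 mg/mL) for 4 h, absorbance read at 492 nm with 690 nm reference. Morphology also scored microscopically. […] MNTC is the highest dose with no toxicity or growth reduction.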

rhinovirus A1B [2] = assay: Antiviral activity against Human rhinovirus 1B infected in human HeLa cells assessed as reduction of viral yeild at 20 uM treated 2 to 4 hrs after virus infection measured after 10 hrs by plaque reduction assay; assay type: functional, organism-based
In short: (§1)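 One-step growth of HRV 1B in confluent HeLa cells, multiplicity of five, attachment 1 h at 4 °C, then three PBS washes (time 0). Compound at 20 µM present throughout, during adsorption only, or added or removed at 0.5, 1, 2 or 4 h p.i. Incubation at 33 °C to 10 h p.i., three freeze-thaw cycles, supernatant titred by plaque assay on HeLa cells.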

rhinovirus A1B [3] = assay: Antiviral activity against Human rhinovirus 1B infected in human HeLa cells assessed as reduction of viral yeild at 20 uM treated 1 hr before infection measured after 10 hrs by plaque reduction assay; assay type: functional, organism-based; in short: as §1
[4] = Therapeutic index, ratio of TC50 for human HeLa cells to IC50 for HRV 14; assay type: cell-based; settings: read-out: TI
In short: (§2)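 Therapeutic index calculated as TC50 for HeLa cells (XTT, 3 days) divided by IC50 for plaque reduction of HRV 14 or HRV 1B in HeLa cells.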

Enterovirus A71 [5] = assay: Antiviral activity against Human enterovirus 71 infected in human Hep2 cells at maximum non-cytotoxic concentration […] by plaque reduction assay; assay type: functional, HEp-2
rhinovirus A1B [6] = assay: Antiviral activity against Human rhinovirus 1B infected in human HeLa cells after 3 days by plaque reduction assay; assay type: functional, organism-based
In short: (§3)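 HeLa monolayers infected with ATCC HRV 14 or 1B at about 100 plaques per well, 1 h adsorption at 33 °C. Inoculum removed, then plaque overlay with fourfold drug dilutions from the MNTC. Three days at 33 °C, neutral red (0.2 mg/mL, PBS pH 7.4) staining and plaque count, triplicate wells. IC50 from log dose vs % reduction relative to mock-treated control. Otherwise % inhibition at MNTC is reported.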

[7] = Cytotoxicity against human HeLa cells after 3 days by XTT assay; assay type: cell-based; settings: read-out: TC50
In short: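 HeLa cells seeded at 2 × 10³ per well with twofold compound dilutions from the maximum soluble concentration, quadruplicate wells, 37 °C in 5% CO2 for 3 days until controls were confluent. Morphology also scored microscopically. MNTC is the highest dose with no toxicity or growth reduction.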

rhinovirus A1B [8] = assay: Antiviral activity against Human rhinovirus 1B infected in human HeLa cells assessed as reduction of viral yeild at 20 uM after 1 hr by plaque reduction assay; assay type: functional; design: scale not given: the % may be the effect or the level left
[9] = Therapeutic index, ratio of TC50 for human HeLa cells to IC50 for HRV 1B; assay type: cell-based; settings: read-out: TI; in short: as §2
rhinovirus A1B [10] = assay: Antiviral activity against Human rhinovirus 1B infected in human HeLa cells assessed as reduction of viral yeild at 20 uM treated immediately after virus infection measured >1 hr after washout by plaque reduction assay; assay type: functional, organism-based; in short: as §1
rhinovirus A1B [11] = assay: Antiviral activity against Human rhinovirus 1B infected in human HeLa cells assessed as reduction of viral yeild at 20 uM treated 30 mins after virus infection measured after 10 hrs by plaque reduction assay; assay type: functional; design: scale not given: the % may be the effect or the level left; in short: as §1
rhinovirus B14 = assay: Antiviral activity against Human rhinovirus 14 infected in human HeLa cells after 3 days by plaque reduction assay; assay type: functional, organism-based; in short: as §3
Enterovirus A71 [12] = assay: Antiviral activity against Human enterovirus 71 infected in human Hep2 cells after 2 days by plaque reduction assay; assay type: functional, organism-based
In short: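 Inoculum removed, then plaque overlay with fourfold drug dilutions starting from the MNTC. Two days at 37 °C, neutral red (0.2 mg/mL in PBS pH 7.4) staining, plaques counted, triplicate wells. IC50 taken from log dose vs % plaque reduction.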

rhinovirus A1B [13] = assay: Antiviral activity against Human rhinovirus 1B infected in human HeLa cells assessed as reduction of viral yeild at 20 uM treated immediately after virus infection measured 30 mins after washout by plaque reduction assay; assay type: functional; design: scale not given: the % may be the effect or the level left; in short: as §1
[14] = Cytotoxicity against human Hep2 cells assessed as maximum non-cytotoxic concentration after 3 days by XTT assay; assay type: cell-based, HEp-2
In short: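 Hep-2 cells grown in high-glucose DMEM, seeded at 2 × 10³ per well with twofold dilutions from the maximum soluble concentration, quadruplicate wells, 3 days at 37 °C in 5% CO2. XTT (final 0.15 mg/mL) for 4 h, read at 492/690 nm, plus microscopic scoring. MNTC is the highest dose causing no toxic effect or growth reduction.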

rhinovirus A1B [15] = assay: Antiviral activity against Human rhinovirus 1B infected in human HeLa cells assessed as reduction of viral yeild at 20 uM treated 1 hr after virus infection measured after 10 hrs by plaque reduction assay; assay type: functional; design: scale not given: the % may be the effect or the level left; in short: as §1
rhinovirus A1B [16] = assay: Antiviral activity against Human rhinovirus 1B infected in human HeLa cells assessed as inhibition of viral replication at 20 uM after 10 hrs by plaque reduction assay; assay type: functional; design: scale not given: the % may be the effect or the level left; in short: as §1
rhinovirus A1B [17] = assay: Antiviral activity against Human rhinovirus 1B infected in human HeLa cells assessed as virus stabilization at 20 uM at 56 degC after 1 hr by plaque reduction assay (reference value: 3.5 x 10^7 PFU/ml); assay type: functional
In short: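 HRV 1B held with or without 20 µM compound for 1 h at 33 °C, then heated 20 min at 56 °C (pH 7.2) and chilled on ice. Serial 10-fold dilution and plaque titration on HeLa monolayers.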

rhinovirus A1B [18] = assay: Antiviral activity against Human rhinovirus 1B infected in human HeLa cells assessed as reduction of viral yeild at 20 uM treated immediately after virus infection measured after 10 hrs by plaque reduction assay; assay type: functional; design: scale not given: the % may be the effect or the level left; in short: as §1
rhinovirus A1B [19] = assay: Antiviral activity against Human rhinovirus 1B infected in human HeLa cells assessed as virus inactivation at 20 uM at 33 degC after 1 hr by plaque reduction assay (reference value: 2.86 x 10^7 PFU/ml)

## C1=C(/C=C/c2ccccc2)COc2ccccc21
[1]
  MNTC at 72 h: 25 µM
Rhinovirus A1B [2]
  Activity: inactive
Rhinovirus A1B [3]
  Activity: inactive
[4]
  selectivity ratio: 36.2
Enterovirus A71 [5]
  inhibition (INH): 36.1%
Rhinovirus A1B [6]
  Activity: Dose-dependent effect
Rhinovirus A1B [6]; Rhinovirus A, 72 h
  IC50: 200 nM
[7]
  CC50 at 72 h: 50000 nM
Rhinovirus A1B [8]
  Activity: 91.7%
[9]
  selectivity ratio: 250
Rhinovirus A1B [10]
  Activity: Active
Rhinovirus A1B [11]
  Activity: 90%
Rhinovirus B14
  Activity: Dose-dependent effect
Rhinovirus B14; Rhinovirus B, 72 h
  IC50: 1380 nM
Enterovirus A71 [12]; Enterovirus A, HEp-2, 48 h
  IC50: > 12500 nM
Enterovirus A71 [12]; HEp-2
  Activity: Dose-dependent effect
Rhinovirus A1B [13]
  Activity: 91.8%
[14]
  MNTC at 72 h: 12.5 µM
Rhinovirus A1B [15]
  Activity: 7.7%
Rhinovirus A1B [16]
  Activity: 92%
Rhinovirus A1B [17]
  log10PFU/ml: 2.1
Rhinovirus A1B [18]
  Activity: 91.4%
Rhinovirus A1B [19]
  PFU/ml: 26600000
